Measured values of several laboratories.
Each line is one published result; the experiments were not run side by side. Converted amounts (≈) assume the structure as drawn.

| Compound | organism | test | test system | setting | endpoint | result |
| --- | --- | --- | --- | --- | --- | --- |
| Cc1c(NN=C(C#N)C2=NC(=O)CS2)c(=O)n(-c2ccccc2)n1C | Klebsiella pneumoniae | microbial killing, broth dilution | – | – | MBC | 2 µg/mL (≈ 5.64 µM) |
| COC(=O)c1cc(-c2cccc(NC(=S)Nc3ccc(C#N)cc3)c2)on1 | Klebsiella pneumoniae | microbial growth, broth dilution | BAA1705 | – | MIC | > 64 µg/mL |
| CC(C)C(C)CCCCCCCCCCCc1cc(O)cc(O)c1 (stereo not drawn) | Klebsiella pneumoniae | microbial growth | ATCC29665 | – | IC50 | > 200 µM |
| Oc1cccc2cccnc12 | Klebsiella pneumoniae | microbial growth, broth dilution | ATCC700603 | – | IC50 | 49.5 µg/mL |
| COC(=O)c1cc(-c2cccc(NC(=O)Nc3ccccc3F)c2)on1 | Klebsiella pneumoniae | microbial growth, broth dilution | BAA1705 | – | MIC | > 64 µg/mL |
| NCCc1ccc(O)cc1 | Cryptosporidium parvum | parasite growth, imaging | HCT-8 | 1 mM, 24 h, intracellular | activity vs control | 94% |
| CC(C)CCCCCCCCCCCCCCCc1cc(O)cc(O)c1 | Klebsiella pneumoniae | microbial growth | ATCC29665 | – | IC50 | > 200 µM |
| COC(=O)c1cc(-c2cccc(NC(=O)Nc3cc(Cl)ccc3Cl)c2)on1 | Klebsiella pneumoniae | microbial growth, broth dilution | BAA1705 | – | MIC | > 64 µg/mL |
| CCC(CCCCCCCCCCc1cc(O)cc(O)c1)C(C)C (stereo not drawn) | Streptococcus pneumoniae | microbial growth | – | – | IC50 | 30.2 µM |
| N#Cc1c[nH]c2ccccc12 | Cryptosporidium parvum | parasite growth | HCT-8 | 24 h, intracellular | EC90 | 386 µM |
| CCCCCCCCCCCCCCCc1cc(O)cc(O)c1 | Streptococcus pneumoniae | microbial growth | – | – | IC50 | > 200 µM |
| COC(=O)c1cc(-c2cccc(NC(=S)Nc3ccc(OC)cc3)c2)on1 | Klebsiella pneumoniae | microbial growth, broth dilution | BAA1705 | – | MIC | > 64 µg/mL |
